According to ChEMBL document CHEMBL4689842, “EUbOPEN Chemogenomics Library wave 1” (2021):

System: HEK-293T
Assay: Multiplex assay against HEK293T;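 on Population Tubulin-Different-Phenotype (%): share of the cells with healthy nuclei that show this phenotype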
Format: toxicity, cell-based
Conditions: human
Summary of the method: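 Tubulin, mitochondrial-mass and membrane-permeability phenotypes are per cents of healthy-nucleus cells. Cells were gated by CellPathfinder machine learning into Hoechst high-intensity objects or normal cells, normal cells into healthy, pyknosed or fragmented nuclei, and pyknosed cells into mitotic or apoptotic. Before that, live cells stained at seeding with Hoechst33342, BioTracker Green Microtubule Cytoskeleton Dye, MitoTracker Red and Annexin V Alexa Fluor 680 were imaged on a CQ1 microscope at 37°C and 5% CO2 after compound addition.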

[1] = 12 h, 1 µM, compound concentration 1 uM, replicate 1
[2] = 12 h, 1 µM, compound concentration 1 uM, replicate 2
[3] = 12 h, 10 µM, compound concentration 10 uM, replicate 1
[4] = 12 h, 10 µM, compound concentration 10 uM, replicate 2
[5] = 24 h, 1 µM, compound concentration 1 uM, replicate 1
[6] = 24 h, 1 µM, compound concentration 1 uM, replicate 2
[7] = 24 h, 10 µM, compound concentration 10 uM, replicate 1
[8] = 24 h, 10 µM, compound concentration 10 uM, replicate 2
[9] = 48 h, 1 µM, compound concentration 1 uM, replicate 1
[10] = 48 h, 1 µM, compound concentration 1 uM, replicate 2
[11] = 48 h, 10 µM, compound concentration 10 uM, replicate 1
[12] = 48 h, 10 µM, compound concentration 10 uM, replicate 2

O=C(Nc1ccc(Cl)cc1)Nc1cccc(-c2cccc(N3CCCC3)n2)c1
Population Apoptotic (%) [1]: 51%
Population Fragmented Nuclei (%) [1]: 10%
Population Hoechst High Intensity Objects (%) [1]: 12%
Population Membrane Permeable-Phenotype (%) [1]: 2%
Population Mitochondria Different-Phenotype (%) [1]: 63%
Population Mitotic Cells (%) [1]: 48%
Population Normal (%) [1]: 87%
Population Pyknosed Nuclei (%) [1]: 45%
Population Tubulin-Different-Phenotype (%) [1]: 46%
Population Apoptotic (%) [2]: 17%
Population Fragmented Nuclei (%) [2]: 5%
Population Healthy Nuclei (%) [2]: 43%
Population Hoechst High Intensity Objects (%) [2]: 5%
Population Membrane Permeable-Phenotype (%) [2]: 16%
Population Mitochondria Different-Phenotype (%) [2]: 6%
Population Mitotic Cells (%) [2]: 82%
Population Normal (%) [2]: 94%
Population Pyknosed Nuclei (%) [2]: 51%
Population Tubulin-Different-Phenotype (%) [2]: 17%
Population Apoptotic (%) [3]: 85%
Population Fragmented Nuclei (%) [3]: 31%
Population Healthy Nuclei (%) [3]: 2%
Population Hoechst High Intensity Objects (%) [3]: 32%
Population Membrane Permeable-Phenotype (%) [3]: 66%
Population Mitochondria Different-Phenotype (%) [3]: 0%
Population Mitotic Cells (%) [3]: 14%
Population Normal (%) [3]: 68%
Population Pyknosed Nuclei (%) [3]: 65%
Population Tubulin-Different-Phenotype (%) [3]: 33%
Population Apoptotic (%) [4]: 46%
Population Fragmented Nuclei (%) [4]: 7%
Population Healthy Nuclei (%) [4]: 14%
Population Hoechst High Intensity Objects (%) [4]: 9%
Population Membrane Permeable-Phenotype (%) [4]: 70%
Population Mitochondria Different-Phenotype (%) [4]: 10%
Population Mitotic Cells (%) [4]: 53%
Population Normal (%) [4]: 90%
Population Pyknosed Nuclei (%) [4]: 78%
Population Tubulin-Different-Phenotype (%) [4]: 60%
Population Apoptotic (%) [5]: 49%
Population Fragmented Nuclei (%) [5]: 9%
Population Healthy Nuclei (%) [5]: 47%
Population Hoechst High Intensity Objects (%) [5]: 11%
Population Membrane Permeable-Phenotype (%) [5]: 9%
Population Mitochondria Different-Phenotype (%) [5]: 38%
Population Mitotic Cells (%) [5]: 50%
Population Normal (%) [5]: 88%
Population Pyknosed Nuclei (%) [5]: 43%
Population Tubulin-Different-Phenotype (%) [5]: 37%
Population Apoptotic (%) [6]: 9%
Population Fragmented Nuclei (%) [6]: 8%
Population Healthy Nuclei (%) [6]: 60%
Population Hoechst High Intensity Objects (%) [6]: 3%
Population Membrane Permeable-Phenotype (%) [6]: 24%
Population Mitochondria Different-Phenotype (%) [6]: 2%
Population Mitotic Cells (%) [6]: 90%
Population Normal (%) [6]: 96%
Population Pyknosed Nuclei (%) [6]: 30%
Population Tubulin-Different-Phenotype (%) [6]: 28%
Population Apoptotic (%) [7]: 85%
Population Fragmented Nuclei (%) [7]: 43%
Population Healthy Nuclei (%) [7]: 6%
Population Hoechst High Intensity Objects (%) [7]: 45%
Population Membrane Permeable-Phenotype (%) [7]: 0%
Population Mitochondria Different-Phenotype (%) [7]: 50%
Population Mitotic Cells (%) [7]: 14%
Population Normal (%) [7]: 54%
Population Pyknosed Nuclei (%) [7]: 50%
Population Tubulin-Different-Phenotype (%) [7]: 66%
Population Apoptotic (%) [8]: 56%
Population Fragmented Nuclei (%) [8]: 8%
Population Healthy Nuclei (%) [8]: 14%
Population Hoechst High Intensity Objects (%) [8]: 30%
Population Membrane Permeable-Phenotype (%) [8]: 43%
Population Mitochondria Different-Phenotype (%) [8]: 12%
Population Mitotic Cells (%) [8]: 43%
Population Normal (%) [8]: 69%
Population Pyknosed Nuclei (%) [8]: 76%
Population Tubulin-Different-Phenotype (%) [8]: 56%
Population Apoptotic (%) [9]: 47%
Population Fragmented Nuclei (%) [9]: 11%
Population Healthy Nuclei (%) [9]: 57%
Population Hoechst High Intensity Objects (%) [9]: 9%
Population Membrane Permeable-Phenotype (%) [9]: 5%
Population Mitochondria Different-Phenotype (%) [9]: 14%
Population Mitotic Cells (%) [9]: 52%
Population Normal (%) [9]: 90%
Population Pyknosed Nuclei (%) [9]: 30%
Population Tubulin-Different-Phenotype (%) [9]: 38%
Population Apoptotic (%) [10]: 7%
Population Fragmented Nuclei (%) [10]: 5%
Population Healthy Nuclei (%) [10]: 82%
Population Hoechst High Intensity Objects (%) [10]: 2%
Population Membrane Permeable-Phenotype (%) [10]: 26%
Population Mitochondria Different-Phenotype (%) [10]: 0%
Population Mitotic Cells (%) [10]: 92%
Population Normal (%) [10]: 97%
Population Pyknosed Nuclei (%) [10]: 11%
Population Tubulin-Different-Phenotype (%) [10]: 19%
Population Apoptotic (%) [11]: 80%
Population Fragmented Nuclei (%) [11]: 61%
Population Healthy Nuclei (%) [11]: 7%
Population Hoechst High Intensity Objects (%) [11]: 40%
Population Membrane Permeable-Phenotype (%) [11]: 25%
Population Mitochondria Different-Phenotype (%) [11]: 50%
Population Mitotic Cells (%) [11]: 19%
Population Normal (%) [11]: 59%
Population Pyknosed Nuclei (%) [11]: 30%
Population Tubulin-Different-Phenotype (%) [11]: 87%
Population Apoptotic (%) [12]: 52%
Population Fragmented Nuclei (%) [12]: 22%
Population Healthy Nuclei (%) [12]: 22%
Population Hoechst High Intensity Objects (%) [12]: 26%
Population Membrane Permeable-Phenotype (%) [12]: 72%
Population Mitochondria Different-Phenotype (%) [12]: 6%
Population Mitotic Cells (%) [12]: 47%
Population Normal (%) [12]: 73%
Population Pyknosed Nuclei (%) [12]: 54%
Population Tubulin-Different-Phenotype (%) [12]: 79%
